According to ChEMBL document CHEMBL4359903, “1,2,4-Oxadiazole derivatives targeting EGFR and c-Met degradation in TKI resistant NSCLC” (Eur J Med Chem, 2019):
Values belong to the compound of their own block, whether it stands above or below them. Active and inactive are the calls of the source. The calls are words filed in the database; no cut-off is given here.

Tests used:
MDA-MB-231 [1] = experiment: Antiproliferative activity against human MDA-MB-231 cells assessed as reduction in cell viability incubated for 72 hrs by MTT assay; format: functional, cell-based; details: MDA-MB-231, 72 h
How it was run: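 MTT viability assay after 72 h of drug exposure. Cells seeded at 5000 per well in 10% FBS and left overnight, then treated in 5% FBS. MTT added for 1 h, dye dissolved in DMSO, absorbance read at 570 nm. Viability given relative to vehicle-treated cells.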

[2] = target: Hepatocyte growth factor receptor (Homo sapiens) (UniProt P08581); experiment: Induction of c-MET degradation in human MDA-MB-231 cells assessed as reduction in c-Met expression incubated for 48 hrs by immunoblot analysis; format: cell-based
How it was run: (§1)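 After 48 h treatment, cells were scraped and lysed in 1% SDS, 50 mM Tris-HCl pH 8.0, 10 mM EDTA with protease and phosphatase inhibitors. Lysates sonicated, protein measured by BCA, equal amounts run on SDS-PAGE and blotted to nitrocellulose. Primary antibodies (EGFR, c-Met, S473-Akt, Akt, GAPDH) used at 1:1000 overnight at 4 °C, HRP secondaries at 1:5000, ECL detection.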

[3] = target: Epidermal growth factor receptor (Homo sapiens) (UniProt P00533); experiment: Induction of EGFR degradation in human MDA-MB-231 cells assessed as reduction in EGFR expression incubated for 48 hrs by immunoblot analysis; format: cell-based; how it was run: as §1
CL97 = experiment: Antiproliferative activity against human CL97 cells harbouring EGFR G719A/T790M mutant assessed as reduction in cell viability incubated for 72 hrs by MTT assay; format: functional, cell-based; details: CL97, 72 h
NCI-H1975 [4] = experiment: Antiproliferative activity against human NCI-H1975 cells harbouring EGFR L858R/T790M double mutant assessed as reduction in cell viability incubated for 72 hrs by MTT assay; format: functional, cell-based; details: NCI-H1975, 72 h
[5] = Antiproliferative activity against human CL68 cells harbouring EGFR delE746-A750/T790M mutant assessed as reduction in cell viability incubated for 72 hrs by MTT assay; format: functional, cell-based
PC-9 = experiment: Antiproliferative activity against human PC9 cells harbouring EGFR delE746-A750 mutant assessed as reduction in cell viability incubated for 72 hrs by MTT assay; format: functional, cell-based; details: PC-9, 72 h
A549 = experiment: Antiproliferative activity against wild type human A549 cells assessed as reduction in cell viability incubated for 72 hrs by MTT assay; format: functional, cell-based; details: A549, 72 h
MDA-MB-231 [6] = experiment: Growth inhibition of human MDA-MB-231 cells incubated for 3 days by CellTiter 96 aqueous nonradioactive cell proliferation assay; format: functional; details: MDA-MB-231, 72 h
NCI-H1975 [7] = experiment: Growth inhibition of human NCI-H1975 cells incubated for 3 days by CellTiter 96 aqueous nonradioactive cell proliferation assay; format: functional; details: NCI-H1975, 72 h

Epidermal growth factor receptor (Homo sapiens), sequence (P00533 whole entry): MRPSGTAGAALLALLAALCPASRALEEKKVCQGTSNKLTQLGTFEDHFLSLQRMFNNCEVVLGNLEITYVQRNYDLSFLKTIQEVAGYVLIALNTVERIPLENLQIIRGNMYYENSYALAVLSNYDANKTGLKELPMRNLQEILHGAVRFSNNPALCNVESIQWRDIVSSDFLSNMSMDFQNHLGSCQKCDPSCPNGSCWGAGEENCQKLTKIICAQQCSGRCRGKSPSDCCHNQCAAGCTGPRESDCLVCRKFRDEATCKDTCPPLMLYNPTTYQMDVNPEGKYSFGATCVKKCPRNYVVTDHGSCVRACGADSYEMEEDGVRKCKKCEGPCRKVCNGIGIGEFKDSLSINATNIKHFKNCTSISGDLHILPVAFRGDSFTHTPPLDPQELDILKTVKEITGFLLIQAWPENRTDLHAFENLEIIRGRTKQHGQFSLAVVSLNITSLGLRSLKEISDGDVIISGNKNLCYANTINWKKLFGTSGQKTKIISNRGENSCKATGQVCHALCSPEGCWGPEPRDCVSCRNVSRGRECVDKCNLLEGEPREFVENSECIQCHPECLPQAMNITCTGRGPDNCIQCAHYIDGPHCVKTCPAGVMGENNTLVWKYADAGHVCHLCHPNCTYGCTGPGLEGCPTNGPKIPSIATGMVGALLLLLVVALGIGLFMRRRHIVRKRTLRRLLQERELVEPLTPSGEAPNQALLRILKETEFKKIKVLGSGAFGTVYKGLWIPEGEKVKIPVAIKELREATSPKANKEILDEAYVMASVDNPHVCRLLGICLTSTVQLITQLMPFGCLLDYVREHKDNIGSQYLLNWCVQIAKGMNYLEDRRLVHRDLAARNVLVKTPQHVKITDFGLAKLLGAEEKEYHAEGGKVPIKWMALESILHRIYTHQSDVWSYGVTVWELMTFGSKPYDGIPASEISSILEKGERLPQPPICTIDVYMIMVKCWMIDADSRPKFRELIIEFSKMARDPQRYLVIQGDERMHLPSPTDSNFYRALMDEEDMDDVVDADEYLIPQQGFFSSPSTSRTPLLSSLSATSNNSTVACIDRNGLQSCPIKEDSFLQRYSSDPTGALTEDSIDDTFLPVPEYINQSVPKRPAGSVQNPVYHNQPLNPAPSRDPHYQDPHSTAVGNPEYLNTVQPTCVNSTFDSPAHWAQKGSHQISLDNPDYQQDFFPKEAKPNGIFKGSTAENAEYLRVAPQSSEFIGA
Hepatocyte growth factor receptor (Homo sapiens), sequence (P08581 whole entry): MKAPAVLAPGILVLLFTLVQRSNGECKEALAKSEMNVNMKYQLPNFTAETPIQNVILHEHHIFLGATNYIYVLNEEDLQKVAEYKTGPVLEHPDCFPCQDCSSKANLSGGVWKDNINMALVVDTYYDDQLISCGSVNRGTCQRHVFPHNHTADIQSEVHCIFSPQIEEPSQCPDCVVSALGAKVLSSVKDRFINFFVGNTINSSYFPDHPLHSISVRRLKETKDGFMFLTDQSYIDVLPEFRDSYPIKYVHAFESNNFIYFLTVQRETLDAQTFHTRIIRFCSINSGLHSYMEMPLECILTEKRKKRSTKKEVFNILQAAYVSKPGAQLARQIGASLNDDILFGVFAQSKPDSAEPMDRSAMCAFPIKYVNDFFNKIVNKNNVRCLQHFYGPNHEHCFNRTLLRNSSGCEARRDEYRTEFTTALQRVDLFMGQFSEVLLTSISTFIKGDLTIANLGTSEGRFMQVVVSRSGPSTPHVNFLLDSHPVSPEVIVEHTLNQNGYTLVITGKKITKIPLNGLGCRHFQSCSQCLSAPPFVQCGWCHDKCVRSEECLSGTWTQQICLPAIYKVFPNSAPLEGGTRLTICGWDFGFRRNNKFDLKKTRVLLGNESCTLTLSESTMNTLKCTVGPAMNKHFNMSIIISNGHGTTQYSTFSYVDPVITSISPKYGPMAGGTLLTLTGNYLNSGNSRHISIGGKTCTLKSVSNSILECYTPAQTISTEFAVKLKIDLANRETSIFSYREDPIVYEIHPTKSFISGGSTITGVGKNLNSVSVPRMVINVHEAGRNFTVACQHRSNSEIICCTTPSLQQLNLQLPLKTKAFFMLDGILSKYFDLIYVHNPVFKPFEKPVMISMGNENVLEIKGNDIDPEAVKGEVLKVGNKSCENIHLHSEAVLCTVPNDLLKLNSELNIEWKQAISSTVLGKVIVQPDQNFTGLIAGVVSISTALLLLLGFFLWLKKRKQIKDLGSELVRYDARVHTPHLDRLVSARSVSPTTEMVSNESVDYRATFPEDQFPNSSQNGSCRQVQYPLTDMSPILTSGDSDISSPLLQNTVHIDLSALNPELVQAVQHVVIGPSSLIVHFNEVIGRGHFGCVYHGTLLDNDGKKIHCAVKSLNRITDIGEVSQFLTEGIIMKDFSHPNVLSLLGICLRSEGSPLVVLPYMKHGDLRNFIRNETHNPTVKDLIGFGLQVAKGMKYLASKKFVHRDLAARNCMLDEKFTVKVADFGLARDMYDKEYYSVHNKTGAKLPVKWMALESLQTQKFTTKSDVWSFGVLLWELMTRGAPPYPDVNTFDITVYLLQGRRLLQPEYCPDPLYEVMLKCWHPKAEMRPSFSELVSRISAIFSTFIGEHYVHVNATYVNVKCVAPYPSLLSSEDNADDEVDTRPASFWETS

SMILES: NS(=O)(=O)c1ccc(NC(=O)Nc2cccc(-c3nc(-c4ccc(NC(=O)c5cccnc5)cc4Cl)no3)c2)cc1
IC50 (MDA-MB-231 [1]): > 10 µM

SMILES: C#Cc1cccc(NC(=O)Nc2cccc(-c3nc(-c4ccc(NC(=O)c5cccnc5)cc4Cl)no3)c2)c1
IC50 (MDA-MB-231 [1]): > 10 µM

SMILES: C#Cc1cccc(Nc2ncnc3cc(OCCOC)c(OCCOC)cc23)c1 [ERLOTINIB]
IC50 (CL97): > 20 µM
IC50 (NCI-H1975 [4]): 10 µM
IC50 [5]: 5 µM
IC50 (PC-9): 0.1 µM

SMILES: CCN(CC)C(=O)Nc1ccc(S(=O)(=O)Nc2cccc(-c3nc(-c4ccc(NC(=O)c5cccnc5)cc4Cl)no3)c2)cc1
IC50 (MDA-MB-231 [1]): 8.7 µM

SMILES: CC(=O)Nc1ccc(S(=O)(=O)Nc2cccc(-c3nc(-c4ccc(NC(=O)c5cccnc5)c(C(F)(F)F)c4)no3)c2)cc1
IC50 (MDA-MB-231 [1]): > 10 µM

SMILES: CC(=O)Nc1ccc(S(=O)(=O)Nc2cccc(-c3nc(-c4ccc(NC(=O)c5cccnc5)cc4C(F)(F)F)no3)c2)cc1
IC50 (MDA-MB-231 [1]): > 10 µM

SMILES: O=C(Nc1ccc(-c2noc(-c3cccc(NS(=O)(=O)c4ccc(NC(=O)N5CCOCC5)cc4)c3)n2)c(Cl)c1)c1cccnc1
IC50 (MDA-MB-231 [1]): > 10 µM

SMILES: CS(=O)(=O)Nc1cccc(NC(=O)Nc2cccc(-c3nc(-c4ccc(NC(=O)c5cccnc5)cc4Cl)no3)c2)c1
IC50 (MDA-MB-231 [1]): > 10 µM

SMILES: COc1cc(NC(=O)c2cccnc2)ccc1-c1noc(-c2cccc(NS(=O)(=O)c3ccc(NC(C)=O)cc3)c2)n1
IC50 (MDA-MB-231 [1]): > 10 µM

SMILES: O=C(Nc1ccccc1)Nc1cccc(-c2nc(-c3ccc(NC(=O)c4cccnc4)cc3Cl)no2)c1
IC50 (MDA-MB-231 [1]): > 10 µM

SMILES: CC(=O)Nc1ccc(NC(=O)Nc2cccc(-c3nc(-c4ccc(NC(=O)c5cccnc5)cc4Cl)no3)c2)cc1Cl
IC50 (MDA-MB-231 [1]): > 10 µM

SMILES: CC(=O)Nc1ccc(S(=O)(=O)Nc2cccc(-c3nc(-c4ccc(NC(=O)c5cccnc5)cc4Cl)no3)c2)cc1Cl
IC50 (MDA-MB-231 [1]): > 10 µM

SMILES: O=C(Nc1ccc(-c2noc(-c3cccc(NS(=O)(=O)c4ccc(NC(=O)N5CCCCC5)cc4)c3)n2)c(Cl)c1)c1cccnc1
IC50 (MDA-MB-231 [1]): > 10 µM

SMILES: O=C(Nc1cccc(-c2nc(-c3ccc(NC(=O)c4cccnc4)cc3Cl)no2)c1)c1ccccc1
IC50 (MDA-MB-231 [1]): 12.8 µM

SMILES: CC(=O)Nc1ccc(S(=O)(=O)Nc2cccc(-c3nc(-c4ccc(NC(=O)c5cccnc5)cc4Cl)no3)c2)cc1C
IC50 (MDA-MB-231 [1]): > 10 µM

SMILES: O=C(Nc1ccc(Cl)cc1)Nc1cccc(-c2nc(-c3ccc(NC(=O)c4cccnc4)cc3Cl)no2)c1
IC50 (MDA-MB-231 [1]): > 10 µM

SMILES: C#Cc1ccc(NC(=O)Nc2cccc(-c3nc(-c4ccc(NC(=O)c5cccnc5)cc4Cl)no3)c2)cc1
IC50 (MDA-MB-231 [1]): > 10 µM

SMILES: COc1cc(-c2noc(-c3cccc(NS(=O)(=O)c4ccc(NC(C)=O)cc4)c3)n2)ccc1NC(=O)c1cccnc1
IC50 (MDA-MB-231 [1]): > 10 µM

SMILES: COc1cccc(NC(=O)Nc2cccc(-c3nc(-c4ccc(NC(=O)c5cccnc5)cc4Cl)no3)c2)c1
IC50 (MDA-MB-231 [1]): 6.7 µM

SMILES: NS(=O)(=O)Nc1ccc(NC(=O)Nc2cccc(-c3nc(-c4ccc(NC(=O)c5cccnc5)cc4Cl)no3)c2)cc1
IC50 (MDA-MB-231 [1]): 8.9 µM

SMILES: O=C(Nc1ccc(S(=O)(=O)Nc2cccc(-c3nc(-c4ccc(NC(=O)c5cccnc5)cc4Cl)no3)c2)cc1)NC1CCCC1
IC50 (MDA-MB-231 [1]): > 10 µM

SMILES: CC(=O)Nc1ccc(NC(=O)Nc2cccc(-c3nc(-c4ccc(NC(=O)c5cccnc5)cc4Cl)no3)c2)cc1
IC50 (MDA-MB-231 [1]): > 10 µM

SMILES: O=C(Nc1ccc(-c2noc(-c3cccc(NS(=O)(=O)c4ccc(C(F)(F)F)cc4)c3)n2)c(Cl)c1)c1cccnc1
IC50 (MDA-MB-231 [1]): > 10 µM

SMILES: CC(C)c1cc(C(=O)N2CCc3sccc3C2)c(O)cc1O
GI50 (MDA-MB-231 [6]): 0.478 µM
GI50 (NCI-H1975 [7]): 1.67 µM

SMILES: NS(=O)(=O)c1ccc(S(=O)(=O)Nc2cccc(-c3nc(-c4ccc(NC(=O)c5cccnc5)cc4Cl)no3)c2)cc1
IC50 (MDA-MB-231 [1]): > 10 µM

SMILES: O=C(Nc1ccc(-c2noc(-c3cccc(NS(=O)(=O)c4ccccc4)c3)n2)c(Cl)c1)c1cccnc1
IC50 (MDA-MB-231 [1]): > 10 µM

SMILES: Cc1ccc(S(=O)(=O)Nc2cccc(-c3nc(-c4ccc(NC(=O)c5cccnc5)cc4Cl)no3)c2)cc1
IC50 (MDA-MB-231 [1]): > 10 µM

SMILES: CN(C)C/C=C/C(=O)Nc1cc2c(Nc3ccc(F)c(Cl)c3)ncnc2cc1O[C@H]1CCOC1 [AFATINIB]
IC50 (CL97): 0.1 µM
IC50 (NCI-H1975 [4]): 1 µM
IC50 [5]: 0.1 µM
IC50 (PC-9): < 0.01 µM
IC50 (A549): 5 to 10 µM

SMILES: O=C(Nc1ccc(-c2noc(-c3cccc(NS(=O)(=O)c4cccc(Cl)c4)c3)n2)c(Cl)c1)c1cccnc1
IC50 (MDA-MB-231 [1]): > 10 µM

SMILES: COc1cccc(S(=O)(=O)Nc2cccc(-c3nc(-c4ccc(NC(=O)c5cccnc5)cc4Cl)no3)c2)c1
IC50 (MDA-MB-231 [1]): > 10 µM

Continued, values first:

IC50 (MDA-MB-231 [1]): 2.9 µM
SMILES: O=C(Nc1cccc(-c2nc(-c3ccc(NC(=O)c4cccnc4)cc3Cl)no2)c1)Nc1ccc(NC(=O)c2cccs2)c(C(F)(F)F)c1

Activity [2]: Active
Activity [3]: Active
IC50 (MDA-MB-231 [1]): 0.3 µM
SMILES: O=C(Nc1ccc(NS(=O)(=O)C2CC2)cc1)Nc1cccc(-c2nc(-c3ccc(NC(=O)c4cccnc4)cc3Cl)no2)c1

IC50 (MDA-MB-231 [1]): 1.3 µM
SMILES: CNC(=O)Nc1ccc(S(=O)(=O)Nc2cccc(-c3nc(-c4ccc(NC(=O)c5cccnc5)cc4Cl)no3)c2)cc1

Activity [2]: Active
Activity [3]: inactive
IC50 (MDA-MB-231 [1]): 1.7 µM
SMILES: COc1ccc(NC(=O)Nc2cccc(-c3nc(-c4ccc(NC(=O)c5cccnc5)cc4Cl)no3)c2)cc1C(F)(F)F

IC50 (MDA-MB-231 [1]): 3.5 µM
SMILES: Cc1ccc(NC(=O)Nc2cccc(-c3nc(-c4ccc(NC(=O)c5cccnc5)cc4Cl)no3)c2)cc1

IC50 (MDA-MB-231 [1]): 2.5 µM
SMILES: CC(=O)Nc1ccc(S(=O)(=O)Nc2cccc(-c3nc(-c4ccc(NC(=O)c5cccnc5)cc4Cl)no3)c2)cc1

IC50 (MDA-MB-231 [1]): 3.4 µM
SMILES: NC(=O)Nc1ccc(NC(=O)Nc2cccc(-c3nc(-c4ccc(NC(=O)c5cccnc5)cc4Cl)no3)c2)cc1C(F)(F)F

Activity [2]: Active
Activity [3]: inactive
IC50 (MDA-MB-231 [1]): 0.6 µM
SMILES: CS(=O)(=O)Nc1ccc(NC(=O)Nc2cccc(-c3nc(-c4ccc(NC(=O)c5cccnc5)cc4Cl)no3)c2)cc1

Activity [2]: Active
Activity [3]: inactive
IC50 (MDA-MB-231 [1]): 0.6 µM
SMILES: CS(=O)(=O)Nc1ccc(NC(=O)Nc2cccc(-c3nc(-c4ccc(NC(=O)c5cccnc5)cc4Cl)no3)c2)cc1Cl

IC50 (MDA-MB-231 [1]): 3.1 µM
SMILES: CCNC(=O)Nc1ccc(S(=O)(=O)Nc2cccc(-c3nc(-c4ccc(NC(=O)c5cccnc5)cc4Cl)no3)c2)cc1

IC50 (MDA-MB-231 [1]): 5.8 µM
SMILES: O=C(Nc1ccc(-c2noc(-c3cccc(NS(=O)(=O)c4ccc(NC(=O)N5CCCC5)cc4)c3)n2)c(Cl)c1)c1cccnc1

Activity [2]: Active
Activity [3]: Active
IC50 (MDA-MB-231 [1]): 0.3 µM
SMILES: O=C(Nc1cccc(-c2nc(-c3ccc(NC(=O)c4cccnc4)cc3Cl)no2)c1)Nc1ccc(NC(=O)C2CCCC2)c(C(F)(F)F)c1

IC50 (MDA-MB-231 [1]): 3 µM
SMILES: COc1ccc(NC(=O)Nc2cccc(-c3nc(-c4ccc(NC(=O)c5cccnc5)cc4Cl)no3)c2)cc1

IC50 (MDA-MB-231 [1]): 5.2 µM
SMILES: CC(=O)Nc1ccc(S(=O)(=O)Nc2cccc(-c3nc(-c4ccc(NC(=O)c5cccnc5)cc4)no3)c2)cc1

Activity [2]: Active
Activity [3]: inactive
IC50 (MDA-MB-231 [1]): 1.9 µM
SMILES: O=C(Nc1cccc(-c2nc(-c3ccc(NC(=O)c4cccnc4)cc3Cl)no2)c1)Nc1cccc(C(F)(F)F)c1

IC50 (MDA-MB-231 [1]): 1.9 µM
SMILES: O=C(Nc1cccc(-c2nc(-c3ccc(NC(=O)c4cccnc4)cc3Cl)no2)c1)Nc1ccc(Cl)c(C(F)(F)F)c1

IC50 (MDA-MB-231 [1]): 1 µM
SMILES: CC(=O)Nc1ccc(NC(=O)Nc2cccc(-c3nc(-c4ccc(NC(=O)c5cccnc5)cc4Cl)no3)c2)cc1Br

IC50 (MDA-MB-231 [1]): 4.5 µM
SMILES: CC(=O)Nc1ccc(S(=O)(=O)Nc2cccc(-c3nc(-c4ccc(NC(=O)c5cccnc5)c(Cl)c4)no3)c2)cc1

IC50 (MDA-MB-231 [1]): 0.7 µM
SMILES: CS(=O)(=O)Nc1ccc(NC(=O)Nc2cccc(-c3nc(-c4ccc(NC(=O)c5cccnc5)cc4Cl)no3)c2)cc1C(F)(F)F

IC50 (MDA-MB-231 [1]): 0.7 µM
SMILES: CS(=O)(=O)Nc1ccc(NC(=O)Nc2cccc(-c3nc(-c4ccc(NC(=O)c5cccnc5)cc4Cl)no3)c2)cc1Br

IC50 (MDA-MB-231 [1]): 1.9 µM
SMILES: O=C(Nc1cccc(-c2nc(-c3ccc(NC(=O)c4cccnc4)cc3Cl)no2)c1)Nc1cc(C(F)(F)F)cc(C(F)(F)F)c1

IC50 (MDA-MB-231 [1]): 2.8 µM
SMILES: NC(=O)Nc1ccc(S(=O)(=O)Nc2cccc(-c3nc(-c4ccc(NC(=O)c5cccnc5)cc4Cl)no3)c2)cc1
